Experiments:
Assay type in all cases: functional
Staphylococcus aureus = test: Antibiofilm activity against methicillin-resistant Staphylococcus aureus LAC established catheter-associated biofilm model at 20 times MIC after 72 hrs relative to control
Escherichia coli [1] = test: Antibacterial activity against polymyxin-resistant Escherichia coli UAMS-ECPR2 after 18 to 20 hrs by broth microdilution method
Summary of the method: (§1)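 Broth microdilution in tryptic soy broth: 2-fold dilutions mixed 1:1 with ~1.5 × 10^5 CFU/mL bacterial suspension in TSB, final 0.5–32 μg/mL, 37 °C for 18–20 h. MIC = lowest concentration with no visible growth. At least three independent experiments, one replicate each.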

Escherichia coli [2] = test: Antibacterial activity against polymyxin-resistant Escherichia coli AR 0494 expressing mcr1 after 18 to 20 hrs by broth microdilution method; summary of the method: as §1
Klebsiella pneumoniae [3] = test: Antibacterial activity against polymyxin-resistant Klebsiella pneumoniae UAMS-KPPR3 after 18 to 20 hrs by broth microdilution method
Escherichia coli [4] = test: Antibacterial activity against polymyxin-resistant Escherichia coli UAMS-ECPR1 after 18 to 20 hrs by broth microdilution method; summary of the method: as §1
Klebsiella pneumoniae [5] = test: Antibacterial activity against polymyxin-resistant Klebsiella pneumoniae UAMS-KPPR1 after 18 to 20 hrs by broth microdilution method

Compound	Activity (Staphylococcus aureus)	MIC (Escherichia coli [1])	MIC (Escherichia coli [2])	MIC (Klebsiella pneumoniae [3])	MIC (Escherichia coli [4])	MIC (Klebsiella pneumoniae [5])
CCCCCCCCCC(=O)N[C@@H](Cc1c[nH]c2ccccc12)C(=O)N[C@@H](CC(N)=O)C(=O)N[C@@H](CC(=O)O)C(=O)N[C@@H]1C(=O)NCC(=O)N[C@@H](CCCN)C(=O)N[C@@H](CC(=O)O)C(=O)N[C@H](C)C(=O)N[C@@H](CC(=O)O)C(=O)NCC(=O)N[C@H](CO)C(=O)N[C@@H]([C@H](C)CC(=O)O)C(=O)N[C@@H](CC(=O)c2ccccc2N)C(=O)O[C@@H]1C [DAPTOMYCIN]	17%					
POLYMYXIN B		32 µg/mL	2 to 8 µg/mL	> 32 µg/mL	32 µg/mL	> 32 µg/mL
